Lung fibro prol: blocks proliferation of human lung fibroblasts. viability, % at 10 µM. 85,000 tested, 1.1% active. AID 719. LL 47 human lung fibroblast viability, ATP luminescence; hits give low values;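 active means viability at or below 50% in the single dose screen; inactive means viability above 50%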;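 further: compound exposure lasted 72 h before the ATP readout; 100% = median luminescence of untreated cell-only wells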
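Times – overnight cell rest, 72 h compound treatment at 37 °C · Test system – human lung fibroblast line LL 47, low passage · Amount – 1,150 cells in each well · Controls – cell-only wells, no compound · Doses – 0.1% DMSO in all compound wells · Measured by – CellTiter-Glo luminescence · Buffer or medium – IMEM plus 15% FBS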
tolC growth inh: growth inhibitors of E. coli BW25113 tolC mutant | OD615 | growth inhibition, % at 10 µM (by protocol) | 65,000 tested, 2.2% active | AID 573;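 active means growth inhibition at or above a cutoff equal to the mean over every tested compound plus 3 SD, cut at about 60% in these data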;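 further: growth measured after 20 h incubation at 37 °C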
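Test system – E. coli BW25113 ΔtolC::kan, tolC deletion mutant strain · Detection – OD at 615 nm · Buffer or medium – LB with kanamycin 50 µg/mL · Times – 20 h compound exposure of bacteria at 37 °C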
H69AR inhibit: growth inhibitors of human H69AR lung tumor cells; 85,000 tested, 6% active; H69AR lung tumor viability, ATP luminescence, 72 h; hits give low values; AID 598; viability, % at 10 µM;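 active means viability at or below 40%; inactive means viability above 40%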;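 further: multidrug resistant small cell line overexpressing MRP-1 efflux transporter; 100% = mean luminescence of untreated control wells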
E coli WT exp: blocks growth of wild type E. coli BW25113; growth inhibition, % at 100 µM; 98,000 tested, 0.15% active; AID 710; OD600 absorbance;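 active means growth inhibition above about 50% at one test dose, limit read from the data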;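 further: growth measured after 20 h incubation at 37 °C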
Jurkat viability: cytotoxic compounds reducing Jurkat cell viability. 56,000 tested, 1.2% active. Jurkat E6.1 viability, ATP luminescence, 48 h. inhibition, % at 4 µM. AID 463;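 active means inhibition above the mean inhibition of all tested compounds plus 3 SD, cut at about 28% in these data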
HUVEC prolif 384: blocks proliferation of human endothelial cells. HUVEC proliferation, CellTiter-Glo luminescence, 72 h; hits give low values. 86,000 tested, 1.1% active. viability, % at 10 µM (by protocol);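 active means viability at or below 30%; inactive means viability above 30%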;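 further: 100% = median luminescence of DMSO-only cell control wells on each plate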
* hit, by the source's call; nt = not tested or not shown. Sampled rows, rich in hits. Any-hit rate of the full collection: about 6.4%.

SMILES	Lung fibro prol	tolC growth inh	H69AR inhibit	E coli WT exp	Jurkat viability	HUVEC prolif 384
N=c1c(-c2nc3ccccc3[nH]2)cc(C(=O)c2cccs2)nn1-c1ccccc1	86	nt	5.4*	nt	nt	70
CCN1CCN(c2nc3c(c(=O)n(C)c(=O)n3C)n2CCSc2nccc(C)n2)CC1	91	nt	79	4	-3	97
CCc1nc(SCC(=O)Nc2ccc3c(c2)OCCO3)c2oc3ccccc3c2n1	94	-4	0.9*	-9	6	20*
COc1ccc(-c2noc(CN3CCC(Cc4ccccc4)CC3)n2)cc1	103	67*	96	nt	-3	121
Cc1noc2ncnc(Sc3ccc(Cl)cc3)c12	57	nt	1.8*	10	nt	47
Cc1ccc(S(=O)(=O)/N=C2\C(=O)c3ccccc3C([O-])=C2n2cc[n+](CCC(C)C)c2)cc1	44*	nt	42	4	nt	4.4*
O=C(CSc1nccc2ccccc12)N1CCN(c2ccccn2)CC1	104	17	99	-4	2	76
Cc1ccc(-c2nc3cccnc3o2)cc1NC(=O)COc1ccc(Cl)cc1C	63	10	6.9*	-2	3	33
Cc1ccc(S(=O)(=O)[N-]c2nc3ccccc3nc2-n2cc[n+](CCC(C)C)c2)cc1	94	nt	91	-5	nt	96
COc1cccc(-c2ccc(C#N)c(OC(=O)c3ccc(Cl)cc3)n2)c1	99	nt	8.9*	-16	nt	88
COc1ccc(-c2nnc(SCc3ccccc3)n2N)cc1	101	-18	nt	0	3	95
CC(=O)O[C@]1(C(C)=O)CC[C@H]2[C@@H]3C=C(Cl)C4=CC(=O)CC[C@]4(C)[C@H]3CC[C@@]21C	80	9	19*	nt	nt	87
CCOc1ccc(-n2c(SCC(=O)Nc3ccccc3C)n[nH]c2=O)cc1	100	nt	96	-9	nt	94
CCn1c(C)cc2c(c1=O)C(c1ccccc1)C(C(=O)OC)=C(N)O2 (configuration not stated)	nt	nt	nt	-2	nt	nt
N#CC1(c2ccccc2)CCCN1C(=O)c1ccc(Br)o1 (configuration not stated)	98	-2	92	-4	3	97
Cc1ccc(/C=C/C(=O)c2ccccc2)cc1	49*	nt	85	6	nt	79
CCOC(=O)Cc1csc(NC(=O)C2CCCN(S(=O)(=O)c3cnc[nH]3)C2)n1 (configuration not stated)	102	2	95	6	11	102
O=C(O)CCC(=O)N1CCc2cc(S(=O)(=O)N3CCC(Cc4ccccc4)CC3)ccc21	97	100*	103	-12	-5	102
O=C(CN1CCN(S(=O)(=O)c2ccc(Br)cc2)CC1)Nc1ccc2c(c1)OCCO2	98	7	17*	-6	nt	88
Clc1ccc(C2=C3CCCCn4c(-c5ccccc5)c[n+](c43)C2)cc1	42*	nt	36*	-3	nt	18*
CCOc1ccc(-c2ncncc2-c2ccc(OC)cc2)c(O)c1	99	-5	88	6	9	94
O=C(CC(SCCO)c1ccc2c(c1)OCO2)c1cccs1 (configuration not stated)	nt	8	4.3*	10	-7	95
Cc1nc(NC(C)c2ccccc2)c2oc3ccccc3c2n1 (configuration not stated)	99	16	81	5	30*	82
CCN(CC)CC(=O)Nc1c(C)cc(C)cc1C	105	-14	nt	3	nt	96
Cc1ccc2c(c1)c1c(n2CC(O)Cn2nc(C)c(Br)c2C)CCCC1 (configuration not stated)	98	nt	55	-10	nt	67
SMILES	Lung fibro prol	tolC growth inh	H69AR inhibit	E coli WT exp	Jurkat viability	HUVEC prolif 384
CC(=O)Nc1ccc2nc(-c3ccncc3)[nH]c2c1	99	nt	96	-3	nt	105
CN1CCN(S(=O)(=O)c2ccc3c(c2)OCCO3)CC1	98	nt	102	6	nt	99
CCN(CC)C(=O)Cn1nc(-c2ccccc2O)nc1SCC(=O)Nc1ccc(OC)cc1	93	2	35*	-10	-2	78
CCN1CCN(C(=O)c2ccc3c(=O)n(C4CCCC4)c(=S)[nH]c3c2)CC1	87	-10	87	-7	4	85
CCCCc1c(C)nn(-c2nnc3c4ccccc4n(CC)c3n2)c1C	87	75*	64	0	1	35
O=C(OCC(=O)N1CCN(c2ccccc2)CC1)c1ccco1	94	-2	29*	-1	-1	109
CC(C)OCCCNC(=O)CCSc1ccc(Cl)cc1	100	nt	97	-1	nt	105
Cc1nc(NCc2ccco2)c2c(C)c(C)sc2n1	27*	nt	34*	3	nt	3.5*
CC(C)(C)c1ccc(Cn2nnc3c(=O)[nH]c(C4CCN(C(=O)Cc5cccs5)CC4)nc32)cc1	89	-3	51	0	-2	41
O=C(Nc1nnc(C2CC2)s1)c1cc(-c2ccccc2)nn1-c1ccccc1	102	67*	82	-11	nt	101
Brc1ccc2[nH]c3c(N4CCc5ccccc5C4)ncnc3c2c1	78	nt	6.3*	-19	nt	55
CN(C)C(=O)COc1ccc2ccc(=O)oc2c1	96	-17	99	-1	-2	93
O=c1c2cc(-c3ccccc3)sc2ncn1/N=C/c1ccco1	94	-31	87	-3	-2	97
CCCCOc1ccc(-c2ncc(Cl)cn2)cc1	100	5	101	-7	-3	121
CC1=NOC(=O)/C1=C/c1ccc(N(C)C)cc1	nt	nt	nt	6	nt	nt
CCOC(=O)c1sc(NC(=O)c2c(C)noc2C)c(C(=O)OCC)c1C	91	-7	38*	nt	-1	81
Cc1cc(C)nc(-n2nc(C)cc2Nc2ccccc2)n1	77	76*	10*	2	1	78
C=CCn1c(=O)/c(=C/c2ccc(F)cc2)s/c1=C(\C#N)c1nnc2n1CCCCC2	81	5	39*	-3	-3	70
CC(C)(C)c1ccc(-c2nnc(SCCN3C(=O)c4ccccc4C3=O)o2)cc1	101	nt	102	-5	nt	103
O=C(CSc1nnc(-c2cccs2)n1-c1ccccc1)N1CCc2ccccc21	nt	5	16*	nt	-6	95
O=C(Nc1sc2c(c1C(=O)NC1CCCCC1)CCC2)c1ccco1	90	-5	105	-8	7	78
C=CCn1c(C)cc(C(=O)CSc2nc3ccccc3o2)c1C	102	40	95	-5	15	96
CCOc1cc(C2C(C#N)=C(N)OC(C)=C2C(C)=O)c(Br)c(Br)c1OC(C)C (configuration not stated)	62	nt	3.2*	nt	nt	31
CCC(NC(=O)Nc1nnc(C(F)(F)F)s1)(C(F)(F)F)C(F)(F)F	29*	4	6.0*	58*	nt	23*
CCOC(=O)Cn1c(=O)c2c(nc(N3CCCCC3)n2Cc2ccccc2)n(C)c1=O	96	33	24*	1	12	102
C=CCn1c(SCc2c(C)noc2C)nc2sc(C)c(C)c2c1=O	68	nt	20*	-13	nt	52
CCC1CCCCN1C(=O)Cn1c(=O)n(CCC(=O)NCc2ccco2)c(=O)c2sccc21 (configuration not stated)	nt	-16	75	4	-2	90
Cc1ccc(Nc2nc(N)nc(CN3CCC(C)CC3)n2)c(C)c1	94	nt	33*	nt	nt	86
COc1cccc(N2C(N)=NC(N)=NC2(C)C)c1	102	-6	42	6	66*	106
O=C(CSc1nc(-c2ccco2)cc(C(F)(F)F)n1)Nc1ccc(C(=O)N2CCOCC2)cc1	108	nt	78	nt	nt	101
